Source: PubChem BioAssay
Hits are enriched below; roughly 1.2% of the tested compounds scored in any of these assays.
IDE cell inh = cellular human IDE inhibition | P14735 | HEK cells, FAbetaB cleavage, fluorescence polarization | inhibition, % at 5.59 µM | 320,000 tested, 0.41% active | AID 434962;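 active = percent inhibition above the average of all tested compounds plus 3 SD, set per screening campaign, cut at about 16% in these data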;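 also: IDE supplied by intact live HEK cells; FP after avidin binding of uncleaved biotin substrate so inhibition keeps polarization high; 0% = DMSO wells and 100% = 60 µM reference IDE inhibitor Ii1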
TPT1 inhibitor = blocks Candida albicans tRNA 2'-phosphotransferase. inhibition, % at 5 µM. recombinant caTPT1, FP RNA substrate dephosphorylation. 300,000 tested, 0.81% active;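 active = inhibition above the mean of all tested compounds plus 3 SD, set per screening campaign, cut at about 24% in these data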;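 also: plate controls were DMSO alone for no effect and ferristatin control at 100 nM for full effect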
IDE act = IDE (human) activation, cell-based | P14735 | HEK cells, FAbeta-B cleavage, fluorescence polarization; 0% vehicle, 100% cell-free pure enzyme wells | activation, % at 5.96 µM | 340,000 tested, 0.073% active | AID 493087;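 active = activation above the mean of all tested compounds plus 3 SD, set per screening campaign, cut at about 17% in these data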
proCasp3 act = activators of human procaspase-3; AID 463141; 330,000 tested, 0.11% active; recombinant procaspase-3 D3A, Ac-DEVD-pNA absorbance 405 nm; P42574; activation, % at 8.5 µM;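 active = activation above the mean of all tested compounds plus 3 SD, cut at about 21% in these data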;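 also: 0% = DMSO alone and 100% = DMSO wells spiked with extra 5 µM PC-3 D3A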
Target sequence (P42574 whole entry D9A/D28A/D175A): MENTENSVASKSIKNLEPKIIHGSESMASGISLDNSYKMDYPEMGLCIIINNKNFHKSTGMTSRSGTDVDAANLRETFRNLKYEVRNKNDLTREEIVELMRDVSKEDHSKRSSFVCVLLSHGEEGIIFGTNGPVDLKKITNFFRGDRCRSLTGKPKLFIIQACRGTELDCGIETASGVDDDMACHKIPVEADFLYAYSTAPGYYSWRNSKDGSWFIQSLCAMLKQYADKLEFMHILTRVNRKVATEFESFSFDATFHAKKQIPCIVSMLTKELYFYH
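material = Procaspase-3 D3A mutant | probe or stimulus = Ac-DEVD-pNA | compound = single dose, 8.5 µM nominal compound, 0.8% DMSO | timing = 1 h preincubation, 2 h reaction | measured by = 405 nm absorbance of p-nitroaniline, reads at 0 and 120 min | benchmarks = DMSO-only low control, 5 µM PC-3 D3A high control | repeats = singlicate, each compound tested once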
proCasp7 act = activates human procaspase-7, counter-screen for procaspase-3 activators; P55210; recombinant procaspase-7, Ac-DEVD-pNA absorbance 405 nm; D23A/D198A/D206A triple mutant, cannot self-cleave; scale: DMSO 0, 5 µM enzyme 100; activation, % at 8.5 µM; 330,000 tested, 0.093% active; AID 463210;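 active = percent activation above the screen-wide mean plus 3 SD, cut at about 25% in these data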
Target sequence (P55210 whole entry D23A/D198A/D206A): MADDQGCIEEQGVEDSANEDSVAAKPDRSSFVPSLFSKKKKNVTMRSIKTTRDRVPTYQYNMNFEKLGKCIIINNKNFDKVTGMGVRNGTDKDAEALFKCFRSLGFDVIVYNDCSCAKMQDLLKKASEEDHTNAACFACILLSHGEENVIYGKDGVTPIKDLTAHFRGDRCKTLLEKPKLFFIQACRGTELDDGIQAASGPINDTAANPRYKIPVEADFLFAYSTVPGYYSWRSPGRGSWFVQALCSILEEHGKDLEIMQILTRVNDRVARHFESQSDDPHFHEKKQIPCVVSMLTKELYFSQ
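signal = Epi-absorbance of released pNA at 405 nm, two timepoints | assay system = Uncleavable procaspase-7 mutant enzyme | reagent = Ac-DEVD-pNA substrate, 400 µM as added | times = 1 h enzyme–compound preincubation and 2 h substrate reaction, both 25 °C | benchmarks = low DMSO alone, high DMSO plus 5 µM PC-7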
IDE inh confirm = confirmation of human insulin-degrading enzyme inhibitors in cells; AID 435028; HEK cells, FAbetaB cleavage, fluorescence polarization; inhibition, % at 5.59 µM; shares compounds with IDE cell inh; 1,200 tested, 51% active;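 active = mean inhibition across triplicate wells above the cutoff set by the earlier primary insulin-degrading enzyme screen, cut at about 16% in these data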;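 also: 0% = DMSO wells and 100% = 60 µM reference IDE inhibitor Ii1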
HEK293 tox = counter-screen for IDE inhibitors: cytotoxicity in HEK cells; shares compounds with IDE cell inh; HEK293 cytotoxicity, ATP luminescence; inhibition, % at 5.59 µM; 1,200 tested, 28% active; in the data active = inhibition above about 22%;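 also: 0% = vehicle wells and 100% = reference cytotoxic drug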
* hit, by the source's call.

COc1cc(/C=N\NC(=O)c2ccc(-c3ccccc3)cc2)cc(OC)c1O was read as IDE cell inh 19*, TPT1 inhibitor -2, IDE act -12, proCasp3 act 7, proCasp7 act -9, IDE inh confirm 12 and HEK293 tox 11.
O=c1c2ccccc2nc(/C=C/c2ccccc2)n1CCCO was read as IDE cell inh 10, TPT1 inhibitor -2, IDE act 1, proCasp3 act 9 and proCasp7 act 6.
CCOc1cccc(/C=C(/C#N)c2nc3ccccc3[nH]2)c1OCC(=O)O was read as IDE cell inh -19, TPT1 inhibitor -2, IDE act 2, proCasp3 act 0 and proCasp7 act -4.
Screening c1ccc(C[n+]2csc3ccccc32)cc1 returned IDE cell inh 26*, TPT1 inhibitor -3, IDE act -38, proCasp3 act -21, proCasp7 act -25, IDE inh confirm 11 and HEK293 tox 10.
`Nc1ccccc1Sc1nc2ccccc2[nH]1` gave IDE cell inh 16*, TPT1 inhibitor 1, IDE act -16, proCasp3 act -20, proCasp7 act -16, IDE inh confirm 6 and HEK293 tox 3.
For CCOC(=O)C1=C(CSc2nc(C)cc(C)c2C#N)OC(N)=C(C#N)C1c1cccs1 (stereo not drawn) the results were IDE cell inh 23*, TPT1 inhibitor 6, proCasp3 act -14, proCasp7 act -4, IDE inh confirm 3 and HEK293 tox 5.
COc1ccc(/C=C2\SC(=S)N(CCC(=O)N3CCCCC3)C2=O)cc1 was read as IDE cell inh 6, TPT1 inhibitor -3, IDE act -1, proCasp3 act 2 and proCasp7 act 2.
For Cc1c(C)c2ccc(OCC(=O)N3CCC[C@@H]3C(=O)O)c(C)c2oc1=O the results were IDE cell inh 17*, TPT1 inhibitor 2, IDE act 5, proCasp3 act 9, proCasp7 act 9, IDE inh confirm 2 and HEK293 tox 15.
Screening CCc1sc(C(=O)Nc2cccc(-n3cnnn3)c2)cc1C returned IDE cell inh 32*, IDE act -19, proCasp3 act 4, proCasp7 act 9, IDE inh confirm 19* and HEK293 tox 19.
CCCCOc1ccc(C(=O)NNC(=O)C2C3C=CC(C3)C2C(=O)O)cc1 (stereo not drawn) was read as IDE cell inh 0, TPT1 inhibitor -1, IDE act -3, proCasp3 act 8 and proCasp7 act 6.
Screening CC1(c2ccccc2Cl)NC(=O)N(CC(=O)NCc2ccc3c(c2)OCO3)C1=O (stereo not drawn) returned IDE cell inh 2, TPT1 inhibitor 2, IDE act 3, proCasp3 act -4 and proCasp7 act -5.
c1ccc(CN2CCN(c3ncnc4c3[nH]c3ccccc34)CC2)cc1 was read as IDE cell inh 33*, TPT1 inhibitor -1, IDE act -2, proCasp3 act -4, proCasp7 act -2, IDE inh confirm 18* and HEK293 tox 58*.
For Cc1cc(OCC(=O)Nc2ccc(Br)cc2)cc2c1C(=O)CC(C)(C)O2 the results were IDE cell inh 17*, TPT1 inhibitor -4, proCasp3 act -5, proCasp7 act -1, IDE inh confirm 0 and HEK293 tox 22.
For COC(=O)c1ccnc(SCC(=O)c2ccccc2)c1 the results were IDE cell inh -2, TPT1 inhibitor 1, IDE act -1, proCasp3 act 7 and proCasp7 act -4.
For O=C(c1ccc(Cl)c([N+](=O)[O-])c1)N(Cc1ccco1)C1CCS(=O)(=O)C1 (stereo not drawn) the results were IDE cell inh -4, TPT1 inhibitor 1, IDE act 4, proCasp3 act -7 and proCasp7 act -7.
`Cc1ccc2[nH]c3c(N4CCN(Cc5ccccc5)CC4)ncnc3c2c1` gave IDE cell inh 36*, TPT1 inhibitor 6, IDE act -13, proCasp3 act 4, proCasp7 act 10, IDE inh confirm 17* and HEK293 tox 41*.
For CN(C(=O)COC(=O)CCC(=O)c1ccc(F)cc1)C1CCCCC1 the results were IDE cell inh 3, IDE act 4, proCasp3 act 3 and proCasp7 act 8.
For COC(=O)/C=C/c1ccc2c(c1)OCO2 the results were IDE cell inh 0, TPT1 inhibitor 5, IDE act 0, proCasp3 act -3 and proCasp7 act 10.
Screening O=C(COC(=O)CNC(=O)c1ccccc1F)Nc1ccc2c(c1)OCO2 returned IDE cell inh 2, IDE act 6, proCasp3 act 8 and proCasp7 act 1.
For CCN=C1S/C(=C\c2cc(OCC)c(O)cc2Br)C(=O)N1CC the results were IDE cell inh 17*, TPT1 inhibitor 20, IDE act -17, proCasp3 act 2, proCasp7 act -2, IDE inh confirm 22* and HEK293 tox 23*.
COc1cccc(Cl)c1NC(=O)N1CCN(c2cc(C)nc3ccccc23)CC1 was read as IDE cell inh 28*, TPT1 inhibitor 0, IDE act -33, proCasp3 act -5, proCasp7 act 4, IDE inh confirm 22* and HEK293 tox 23*.
`Cc1ccc(NC(=O)c2ccc([N+](=O)[O-])s2)cc1S(=O)(=O)N1CCOCC1` gave IDE cell inh -2, IDE act 3, proCasp3 act 3 and proCasp7 act -4.
For COc1cccc(N2CCN(c3ncnc4c3[nH]c3ccc(F)cc34)CC2C)c1 (stereo not drawn) the results were IDE cell inh 38*, TPT1 inhibitor -2, IDE act -12, proCasp3 act -4, proCasp7 act -1, IDE inh confirm 28* and HEK293 tox 122*.
Nc1nnnn1/N=C/c1cc(Cl)cc(Cl)c1O was read as IDE cell inh 19*, TPT1 inhibitor -32, IDE act -36, proCasp3 act -5, proCasp7 act -4, IDE inh confirm 43* and HEK293 tox 8.
Screening CCCCCCCCCCCCN1[C@@H](CC(C)=O)c2cc(C(F)(F)F)ccc2S1(=O)=O returned IDE cell inh 4, TPT1 inhibitor -3, IDE act 5, proCasp3 act 12 and proCasp7 act 7.
